# Measured values reported in ChEMBL document CHEMBL4689842, “EUbOPEN Chemogenomics Library wave 1” (2021).
# Values joined by “and” are separate entries in the source; they are usually repeats but may differ in a detail not shown here. Identical values can stand only once.
# System: HEK-293T
# Assay: Multiplex assay against HEK293T;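 for Population Tubulin-Different-Phenotype (%): share of the cells with healthy nuclei that show this phenotype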
# Type: toxicity, cell-based
# Conditions: human
# Procedure, shortened: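 Phenotypes for tubulin, mitochondrial mass and membrane permeability are expressed as per cents of healthy-nucleus cells. Cells were stained live at seeding with Hoechst33342, BioTracker Green Microtubule Cytoskeleton Dye, MitoTracker Red and Annexin V Alexa Fluor 680, then imaged after compound addition on a CQ1 microscope at 37°C and 5% CO2. Machine-learning gating in CellPathfinder separated Hoechst high-intensity objects from normal cells, divided normal cells by nuclear state (healthy, pyknosed, fragmented) and divided pyknosed cells into mitotic or apoptotic.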
# [1] = 12 h, 1 µM, compound concentration 1 uM, replicate 1
# [2] = 12 h, 1 µM, compound concentration 1 uM, replicate 2
# [3] = 24 h, 1 µM, compound concentration 1 uM, replicate 1
# [4] = 24 h, 1 µM, compound concentration 1 uM, replicate 2
# [5] = 12 h, 10 µM, compound concentration 10 uM, replicate 1
# [6] = 12 h, 10 µM, compound concentration 10 uM, replicate 2
# [7] = 24 h, 10 µM, compound concentration 10 uM, replicate 1
# [8] = 24 h, 10 µM, compound concentration 10 uM, replicate 2
# [9] = 48 h, 1 µM, compound concentration 1 uM, replicate 1
# [10] = 48 h, 1 µM, compound concentration 1 uM, replicate 2
# [11] = 48 h, 10 µM, compound concentration 10 uM, replicate 1
# [12] = 48 h, 10 µM, compound concentration 10 uM, replicate 2
compound,measurement,setting,value
C[C@]1(O)C[C@@H](c2nc(-c3ccc4ccc(-c5ccccc5)nc4c3)c3c(N)nccn32)C1 [LINSITINIB],Population Apoptotic (%),[1],31% and 29%
same,Population Fragmented Nuclei (%),[1],19% and 26%
same,Population Healthy Nuclei (%),[1],45% and 44%
same,Population Hoechst High Intensity Objects (%),[1],33% and 19%
same,Population Membrane Permeable-Phenotype (%),[1],11% and 4%
same,Population Mitochondria Different-Phenotype (%),[1],17% and 6%
same,Population Mitotic Cells (%),[1],68% and 70%
same,Population Normal (%),[1],66% and 80%
same,Population Pyknosed Nuclei (%),[1],35% and 28%
same,Total Cell Count,[1],588 and 493
same,Population Apoptotic (%),[2],18% and 11%
same,Population Fragmented Nuclei (%),[2],4% and 8%
same,Population Healthy Nuclei (%),[2],83% and 86%
same,Population Hoechst High Intensity Objects (%),[2],14% and 5%
same,Population Membrane Permeable-Phenotype (%),[2],5% and 1%
same,Population Mitotic Cells (%),[2],81% and 88%
same,Population Normal (%),[2],85% and 94%
same,Population Pyknosed Nuclei (%),[2],11% and 4%
same,Total Cell Count,[2],891 and 1486
same,Population Apoptotic (%),[3],31% and 26%
same,Population Fragmented Nuclei (%),[3],22% and 26%
same,Population Healthy Nuclei (%),[3],53% and 56%
same,Population Hoechst High Intensity Objects (%),[3],27% and 13%
same,Population Membrane Permeable-Phenotype (%),[3],7% and 5%
same,Population Mitochondria Different-Phenotype (%),[3],29% and 10%
same,Population Mitotic Cells (%),[3],68% and 73%
same,Population Normal (%),[3],72% and 86%
same,Population Pyknosed Nuclei (%),[3],23% and 16%
same,Total Cell Count,[3],525 and 479
same,Population Fragmented Nuclei (%),[4],10%
same,Population Healthy Nuclei (%),[4],82% and 71%
same,Population Hoechst High Intensity Objects (%),[4],18% and 6%
same,Population Membrane Permeable-Phenotype (%),[4],8% and 4%
same,Population Mitotic Cells (%),[4],80% and 93%
same,Population Normal (%),[4],81% and 93%
same,Population Pyknosed Nuclei (%),[4],6% and 2%
same,Total Cell Count,[4],1000 and 2217
CCc1nn(CCCN2CCN(c3cccc(Cl)c3)CC2)c(=O)n1CCOc1ccccc1.Cl [NEFAZODONE HYDROCHLORIDE],Population Apoptotic (%),[1],47%
same,Population Fragmented Nuclei (%),[1],7%
same,Population Healthy Nuclei (%),[1],45%
same,Population Hoechst High Intensity Objects (%),[1],10%
same,Population Membrane Permeable-Phenotype (%),[1],7%
same,Population Mitochondria Different-Phenotype (%),[1],88%
same,Population Mitotic Cells (%),[1],52%
same,Population Normal (%),[1],89%
same,Population Pyknosed Nuclei (%),[1],46%
same,Population Tubulin-Different-Phenotype (%),[1],72%
same,Population Apoptotic (%),[2],9%
same,Population Fragmented Nuclei (%),[2],5%
same,Population Healthy Nuclei (%),[2],34%
same,Population Hoechst High Intensity Objects (%),[2],3%
same,Population Membrane Permeable-Phenotype (%),[2],9%
same,Population Mitochondria Different-Phenotype (%),[2],54%
same,Population Mitotic Cells (%),[2],90%
same,Population Normal (%),[2],96%
same,Population Pyknosed Nuclei (%),[2],59%
same,Population Tubulin-Different-Phenotype (%),[2],49%
same,Population Apoptotic (%),[5],90%
same,Population Fragmented Nuclei (%),[5],29%
same,Population Hoechst High Intensity Objects (%),[5],21%
same,Population Mitochondria Different-Phenotype (%),[5],81%
same,Population Mitotic Cells (%),[5],9%
same,Population Normal (%),[5],78%
same,Population Pyknosed Nuclei (%),[5],53%
same,Population Tubulin-Different-Phenotype (%),[5],81%
same,Population Apoptotic (%),[6],83%
same,Population Fragmented Nuclei (%),[6],3%
same,Population Healthy Nuclei (%),[6],17%
same,Population Hoechst High Intensity Objects (%),[6],13%
same,Population Membrane Permeable-Phenotype (%),[6],0%
same,Population Mitochondria Different-Phenotype (%),[6],100%
same,Population Mitotic Cells (%),[6],16%
same,Population Normal (%),[6],86%
same,Population Pyknosed Nuclei (%),[6],78%
same,Population Tubulin-Different-Phenotype (%),[6],100%
same,Population Apoptotic (%),[3],50%
same,Population Fragmented Nuclei (%),[3],8%
same,Population Healthy Nuclei (%),[3],57%
same,Population Hoechst High Intensity Objects (%),[3],6%
same,Population Membrane Permeable-Phenotype (%),[3],3%
same,Population Mitochondria Different-Phenotype (%),[3],89%
same,Population Mitotic Cells (%),[3],50%
same,Population Normal (%),[3],93%
same,Population Pyknosed Nuclei (%),[3],34%
same,Population Tubulin-Different-Phenotype (%),[3],67%
same,Population Apoptotic (%),[4],23%
same,Population Fragmented Nuclei (%),[4],4%
same,Population Healthy Nuclei (%),[4],47%
same,Population Hoechst High Intensity Objects (%),[4],4%
same,Population Membrane Permeable-Phenotype (%),[4],8%
same,Population Mitochondria Different-Phenotype (%),[4],52%
same,Population Mitotic Cells (%),[4],76%
same,Population Normal (%),[4],95%
same,Population Pyknosed Nuclei (%),[4],47%
same,Population Tubulin-Different-Phenotype (%),[4],64%
same,Population Apoptotic (%),[7],90%
same,Population Fragmented Nuclei (%),[7],25%
same,Population Healthy Nuclei (%),[7],21%
same,Population Hoechst High Intensity Objects (%),[7],24%
same,Population Mitotic Cells (%),[7],9%
same,Population Normal (%),[7],75%
same,Population Pyknosed Nuclei (%),[7],52%
same,Population Apoptotic (%),[8],97%
same,Population Fragmented Nuclei (%),[8],6%
same,Population Healthy Nuclei (%),[8],19%
same,Population Hoechst High Intensity Objects (%),[8],10%
same,Population Membrane Permeable-Phenotype (%),[8],0%
same,Population Mitochondria Different-Phenotype (%),[8],100%
same,Population Mitotic Cells (%),[8],2%
same,Population Normal (%),[8],89%
same,Population Pyknosed Nuclei (%),[8],73%
same,Population Tubulin-Different-Phenotype (%),[8],100%
same,Population Apoptotic (%),[9],31%
same,Population Fragmented Nuclei (%),[9],7%
same,Population Healthy Nuclei (%),[9],77%
same,Population Hoechst High Intensity Objects (%),[9],5%
same,Population Membrane Permeable-Phenotype (%),[9],2%
same,Population Mitochondria Different-Phenotype (%),[9],49%
same,Population Mitotic Cells (%),[9],68%
same,Population Normal (%),[9],94%
same,Population Pyknosed Nuclei (%),[9],14%
same,Population Tubulin-Different-Phenotype (%),[9],44%
same,Population Apoptotic (%),[10],17%
same,Population Fragmented Nuclei (%),[10],4%
same,Population Healthy Nuclei (%),[10],72%
same,Population Hoechst High Intensity Objects (%),[10],1%
same,Population Membrane Permeable-Phenotype (%),[10],6%
same,Population Mitochondria Different-Phenotype (%),[10],27%
same,Population Mitotic Cells (%),[10],82%
same,Population Normal (%),[10],98%
same,Population Pyknosed Nuclei (%),[10],22%
same,Population Tubulin-Different-Phenotype (%),[10],49%
same,Population Apoptotic (%),[11],90%
same,Population Fragmented Nuclei (%),[11],21%
same,Population Healthy Nuclei (%),[11],33%
same,Population Hoechst High Intensity Objects (%),[11],15%
same,Population Membrane Permeable-Phenotype (%),[11],1%
same,Population Mitochondria Different-Phenotype (%),[11],98%
same,Population Mitotic Cells (%),[11],9%
same,Population Normal (%),[11],84%
same,Population Pyknosed Nuclei (%),[11],44%
same,Population Tubulin-Different-Phenotype (%),[11],94%
same,Population Apoptotic (%),[12],95%
same,Population Fragmented Nuclei (%),[12],6%
same,Population Healthy Nuclei (%),[12],27%
same,Population Hoechst High Intensity Objects (%),[12],12%
same,Population Membrane Permeable-Phenotype (%),[12],0%
same,Population Mitochondria Different-Phenotype (%),[12],100%
same,Population Mitotic Cells (%),[12],4%
same,Population Normal (%),[12],87%
same,Population Pyknosed Nuclei (%),[12],65%
same,Population Tubulin-Different-Phenotype (%),[12],100%
